Assay results taken from ChEMBL document CHEMBL3734701, “Synthesis and antibacterial activity of 4″-O-(trans-β-arylacrylamido)carbamoyl azithromycin analogs” (2015).
≈ marks a conversion by molar mass, not a printed value.

What was measured:
Format in all cases: functional
Staphylococcus aureus [1] = assay: Antibacterial activity against methicillin-susceptible Staphylococcus aureus ATCC 29213 by broth microdilution method
Method in brief: (§1)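 MICs measured in vitro by broth microdilution following NCCL recommendations, against a Gram-positive panel of sensitive and resistant strains. Azithromycin and clarithromycin were tested alongside as references.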

Staphylococcus aureus [2] = assay: Antibacterial activity against clinically isolated penicillin-resistant Staphylococcus aureus by broth microdilution method
Method in brief: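 Clinical penicillin-resistant S. aureus isolate, not further characterized, tested in a Gram-positive panel. MIC was measured by broth microdilution following NCCL recommendations, with azithromycin and clarithromycin as references.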

Streptococcus pneumoniae [3] = assay: Antibacterial activity against erythromycin-resistant Streptococcus pneumoniae B1 expressing ermB gene by broth microdilution method; method in brief: as §1
Streptococcus pyogenes [4] = assay: Antibacterial activity against clinically isolated erythromycin-resistant Streptococcus pyogenes R2 by broth microdilution method; method in brief: as §1
Staphylococcus aureus [5] = assay: Antibacterial activity against erythromycin-susceptible Staphylococcus aureus ATCC 25923 by broth microdilution method
Method in brief: (§2)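 Broth microdilution MIC following the NCCL-recommended method. Panel of sensitive and resistant Gram-positive strains: S. pyogenes S2 (erythromycin-susceptible clinical isolate), S. aureus ATCC25923 and S. pneumoniae ATCC49619 (erythromycin-susceptible). Azithromycin and clarithromycin were run alongside as references.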

Streptococcus pneumoniae [6] = assay: Antibacterial activity against erythromycin-susceptible Streptococcus pneumoniae ATCC 49619 by broth microdilution method; method in brief: as §2
Streptococcus pyogenes [7] = assay: Antibacterial activity against clinically isolated erythromycin-susceptible Streptococcus pyogenes S2 by broth microdilution method; method in brief: as §2
Streptococcus pneumoniae [8] = assay: Antibacterial activity against erythromycin-resistant Streptococcus pneumoniae A22072 expressing mefA gene by broth microdilution method; method in brief: as §1
Streptococcus pneumoniae [9] = assay: Antibacterial activity against erythromycin-resistant Streptococcus pneumoniae AB11 expressing ermB and mefA genes by broth microdilution method; method in brief: as §1

Structure (SMILES) | MIC (Staphylococcus aureus [1]) | MIC (Staphylococcus aureus [2]) | MIC (Streptococcus pneumoniae [3]) | MIC (Streptococcus pyogenes [4]) | MIC (Staphylococcus aureus [5]) | MIC (Streptococcus pneumoniae [6]) | MIC (Streptococcus pyogenes [7]) | MIC (Streptococcus pneumoniae [8]) | MIC (Streptococcus pneumoniae [9])
CC[C@H]1OC(=O)[C@H](C)[C@@H](O[C@H]2C[C@@](C)(OC)[C@@H](O)[C@H](C)O2)[C@H](C)[C@@H](O[C@@H]2O[C@H](C)C[C@H](N(C)C)[C@H]2O)[C@](C)(O)C[C@@H](C)C(=O)[C@H](C)[C@@H](O)[C@]1(C)O [ERYTHROMYCIN] | 0.12 µg/mL (≈ 0.164 µM) | 0.25 µg/mL (≈ 0.341 µM) | > 128 µg/mL | ≥ 128 µg/mL | 0.06 µg/mL (≈ 0.0818 µM) | 0.03 µg/mL (≈ 0.0409 µM) | 0.12 µg/mL (≈ 0.164 µM) | 8 µg/mL (≈ 10.9 µM) | 256 µg/mL (≈ 349 µM)
CC[C@H]1OC(=O)[C@@H](C)[C@H](O[C@@H]2C[C@](C)(OC)[C@H](OC(=O)NNC(=O)/C=C/c3ccc(OC)c(OC)c3)[C@@H](C)O2)[C@H](C)[C@H](O[C@H]2O[C@@H](C)C[C@@H](N(C)C)[C@@H]2O)[C@@](C)(O)C[C@H](C)CN(C)[C@@H](C)[C@H](OC(=O)NCc2ccccc2)[C@@]1(C)O | 4 µg/mL (≈ 3.54 µM) | 2 µg/mL (≈ 1.77 µM) | 64 µg/mL (≈ 56.6 µM) | 64 µg/mL (≈ 56.6 µM) | 0.5 µg/mL (≈ 0.442 µM) | 0.06 µg/mL (≈ 0.0531 µM) | 0.25 µg/mL (≈ 0.221 µM) | 2 µg/mL (≈ 1.77 µM) | 64 µg/mL (≈ 56.6 µM)
CC[C@@H]1OC(=O)[C@H](C)[C@@H](O[C@H]2C[C@@](C)(OC)[C@@H](OC(=O)NNC(=O)/C=C/c3cccs3)[C@H](C)O2)[C@@H](C)[C@@H](O[C@@H]2O[C@H](C)C[C@H](N(C)C)[C@H]2O)[C@](C)(O)C[C@@H](C)CN(C)[C@H](C)[C@@H](OC(=O)NCc2ccccc2)[C@]1(C)O | 4 µg/mL (≈ 3.72 µM) | 2 µg/mL (≈ 1.86 µM) | 2 µg/mL (≈ 1.86 µM) | 32 µg/mL (≈ 29.7 µM) | 1 µg/mL (≈ 0.929 µM) | 0.5 µg/mL (≈ 0.465 µM) | 0.25 µg/mL (≈ 0.232 µM) | 0.06 µg/mL (≈ 0.0557 µM) | 4 µg/mL (≈ 3.72 µM)
CC[C@@H]1OC(=O)[C@H](C)[C@@H](O[C@H]2C[C@@](C)(OC)[C@@H](OC(=O)NNC(=O)/C=C/c3cc(OC)c(OC)c(OC)c3)[C@H](C)O2)[C@@H](C)[C@@H](O[C@@H]2O[C@H](C)C[C@H](N(C)C)[C@H]2O)[C@](C)(O)C[C@@H](C)CN(C)[C@H](C)[C@@H](OC(=O)NCc2ccccc2)[C@]1(C)O | 4 µg/mL (≈ 3.45 µM) | 4 µg/mL (≈ 3.45 µM) | 32 µg/mL (≈ 27.6 µM) | 64 µg/mL (≈ 55.2 µM) | 1 µg/mL (≈ 0.862 µM) | 0.5 µg/mL (≈ 0.431 µM) | 1 µg/mL (≈ 0.862 µM) | 2 µg/mL (≈ 1.72 µM) | 16 µg/mL (≈ 13.8 µM)
CC[C@H]1OC(=O)[C@@H](C)[C@H](O[C@H]2C[C@@](C)(OC)[C@@H](OC(=O)NNC(=O)/C=C/c3ccccc3OC)[C@H](C)O2)[C@@H](C)[C@H](O[C@H]2O[C@@H](C)C[C@@H](N(C)C)[C@@H]2O)[C@@](C)(O)C[C@H](C)CN(C)[C@@H](C)[C@@H]2OC(=O)O[C@@]12C | 4 µg/mL (≈ 4.03 µM) | 8 µg/mL (≈ 8.05 µM) | 4 µg/mL (≈ 4.03 µM) | 64 µg/mL (≈ 64.4 µM) | 2 µg/mL (≈ 2.01 µM) | 4 µg/mL (≈ 4.03 µM) | 8 µg/mL (≈ 8.05 µM) | 0.25 µg/mL (≈ 0.252 µM) | 2 µg/mL (≈ 2.01 µM)
CC[C@H]1OC(=O)[C@@H](C)[C@H](O[C@H]2C[C@@](C)(OC)[C@@H](OC(=O)NNC(=O)/C=C/c3ccc(OC)c(OC)c3)[C@H](C)O2)[C@@H](C)[C@H](O[C@H]2O[C@@H](C)C[C@@H](N(C)C)[C@@H]2O)[C@@](C)(O)C[C@H](C)CN(C)[C@@H](C)[C@@H]2OC(=O)O[C@@]12C | 16 µg/mL (≈ 15.6 µM) | 8 µg/mL (≈ 7.82 µM) | 32 µg/mL (≈ 31.3 µM) | 64 µg/mL (≈ 62.5 µM) | 8 µg/mL (≈ 7.82 µM) | 2 µg/mL (≈ 1.95 µM) | 0.5 µg/mL (≈ 0.489 µM) | 0.5 µg/mL (≈ 0.489 µM) | 8 µg/mL (≈ 7.82 µM)
CC[C@H]1OC(=O)[C@@H](C)[C@H](O[C@H]2C[C@@](C)(OC)[C@@H](OC(=O)NNC(=O)/C=C/c3ccc(Br)cc3)[C@H](C)O2)[C@@H](C)[C@H](O[C@H]2O[C@@H](C)C[C@@H](N(C)C)[C@@H]2O)[C@@](C)(O)C[C@H](C)CN(C)[C@@H](C)[C@@H]2OC(=O)O[C@@]12C | 4 µg/mL (≈ 3.84 µM) | 8 µg/mL (≈ 7.68 µM) | 8 µg/mL (≈ 7.68 µM) | 16 µg/mL (≈ 15.4 µM) | 4 µg/mL (≈ 3.84 µM) | 4 µg/mL (≈ 3.84 µM) | 1 µg/mL (≈ 0.96 µM) | 0.25 µg/mL (≈ 0.24 µM) | 4 µg/mL (≈ 3.84 µM)
CC[C@H]1OC(=O)[C@@H](C)[C@H](O[C@H]2C[C@@](C)(OC)[C@@H](OC(=O)NNC(=O)/C=C/c3ccco3)[C@H](C)O2)[C@@H](C)[C@H](O[C@H]2O[C@@H](C)C[C@@H](N(C)C)[C@@H]2O)[C@@](C)(O)C[C@H](C)CN(C)[C@@H](C)[C@@H]2OC(=O)O[C@@]12C | 8 µg/mL (≈ 8.39 µM) | 4 µg/mL (≈ 4.2 µM) | 32 µg/mL (≈ 33.6 µM) | ≥ 128 µg/mL | 2 µg/mL (≈ 2.1 µM) | 8 µg/mL (≈ 8.39 µM) | 0.25 µg/mL (≈ 0.262 µM) | 1 µg/mL (≈ 1.05 µM) | 16 µg/mL (≈ 16.8 µM)
